# From PubChem BioAssay AID1027 (Sanford-Burnham Center for Chemical Genomics, 2008)
# Screen size: about 200,000 compounds; fewer than 10 were called active. These entries were drawn from the full list. Unmarked numbers belong to inactive results.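 The calls were made as follows: active = luciferase activation factor, scaled between plate controls, of at least 2 with compound at 10 µM; inactive = the rest.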
# Target: Luciferin 4-monooxygenase (Photinus pyralis) (UniProt P08659)
# Assay: FLuc activators, initial screening, artefact control for FLuc-dependent activation tests, biochemical, ATPlite luminescence (AID 1027)
# Conditions: ATPlite luciferase biochemical, 10 min, at 10 µM, hits give high values, 0 = ATP-free wells, 1 = DMSO control
# Procedure, shortened: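 Material: luciferase plus luciferin reagent, cell-free. Medium: PBS buffer for ATP. Also added: ATP substrate, dispensed from a 10.24 µM working solution in PBS. Doses: test compounds dosed from 2 mM stocks in 100% DMSO. Incubation: 10 min post-reagent at room temperature. Technique: light output (luminescence). Read-out basis: luminescence gain marking luciferase activators.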
# Sequence of Luciferin 4-monooxygenase (Photinus pyralis) (P08659 whole entry, looked up): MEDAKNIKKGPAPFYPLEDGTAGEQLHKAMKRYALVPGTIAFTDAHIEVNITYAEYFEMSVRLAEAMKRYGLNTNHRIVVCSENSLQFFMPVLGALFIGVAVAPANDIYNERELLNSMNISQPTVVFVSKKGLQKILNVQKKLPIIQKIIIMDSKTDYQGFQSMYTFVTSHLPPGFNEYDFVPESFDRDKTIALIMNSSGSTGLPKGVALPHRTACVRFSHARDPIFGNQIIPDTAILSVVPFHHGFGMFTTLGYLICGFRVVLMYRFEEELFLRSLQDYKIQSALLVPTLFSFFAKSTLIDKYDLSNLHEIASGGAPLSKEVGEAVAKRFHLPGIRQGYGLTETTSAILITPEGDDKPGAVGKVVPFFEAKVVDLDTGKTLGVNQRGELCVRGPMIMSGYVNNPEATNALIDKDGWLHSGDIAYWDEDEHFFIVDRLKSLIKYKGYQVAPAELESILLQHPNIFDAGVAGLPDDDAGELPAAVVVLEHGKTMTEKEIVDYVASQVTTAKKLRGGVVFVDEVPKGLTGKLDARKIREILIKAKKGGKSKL
row,SMILES,activation factor
1,CCn1cc(/C=C2/SC(=S)NC2=O)c(C)n1,0.8
2,COc1cccc(NC(=O)c2nn(-c3ccc(OC)cc3OC)c(=O)c3ccccc23)c1,1
3,COc1cc(SC#N)ccc1N=Cc1c(C)[nH]n(-c2ccc(C)cc2)c1=O,0.9
4,CCN=C1S/C(=C\c2cc(Br)ccc2OCC(=O)OCC)C(=O)N1CC,1
5,CCc1cccc2c(=O)c(C(=O)NCCCOC)c[nH]c12,1
6,CS(=O)(=O)N(CC(=O)N1CCCC1)Cc1ccccc1,1.1
7,O=C(NCCNc1ccc([N+](=O)[O-])cc1)c1cccc2c(Br)cccc12,1
8,Cc1ccc(SCCC(=O)NCc2ccccn2)cc1,1
9,Oc1ccc(Br)cc1C=Nc1ccc2[nH]ncc2c1,1
10,CN(CC(=O)Nc1ccc(S(=O)(=O)N2CCCC2)cc1)Cc1ccc(Cl)c(Cl)c1,1
11,CC(=O)n1c(C=Nc2ccccc2)c(O)c2ccccc21,0.4
12,CC1Cc2ccccc2N1C1=CC(=O)CC(C)(C)C1 (centres undefined),1.1
13,Cc1c(NC(=O)CCC2CCCCC2)cc(C(=O)N2CCOCC2)cc1[N+](=O)[O-],1.1
14,CCOCCCNCc1cc(Br)ccc1OCC,1
15,O=C(CSc1ccccn1)Nc1nc2c(ccc3ccccc32)s1,1.1
16,CCOc1ccc2nc(NC(=O)c3cc([N+](=O)[O-])ccc3N3CCOCC3)sc2c1,1
17,COc1ccc(-c2nc(CN3CCN(c4ncccn4)CC3)c(C)o2)cc1C,1
18,O=C(O)c1ccc2c(c1)C(=O)N(NC(=O)c1ccc(O)cc1)C2=O,1.1
19,COC(=O)c1ccc(/C=N/OCC(=O)Nc2cc(F)ccc2F)cc1,1
20,CC(NC(=S)Nc1ccc(S(N)(=O)=O)cc1)c1ccc2c(c1)OCO2 (centres undefined),1.1
21,Cc1ccc(NC(=S)N2CCN(c3ncccn3)CC2)cc1C,1.1
22,Cc1ccc(C(=O)O)cc1N1C(=O)CCCC1=O,1
23,Cn1cc(CN2CCCC(CO)C2)c(-c2ccc(Oc3ccccc3)cc2)n1 (centres undefined),1.1
24,COC(=O)c1ccc(CSc2nnc(N)s2)o1,1
25,COc1ccc(CN2CCCC(C(=O)c3ccc(Cl)cc3)C2)cc1Cn1cncn1 (centres undefined),1
26,O=C(CC1Nc2ccccc2NC1=O)Nc1ccccc1NC(=O)CC1Nc2ccccc2NC1=O (centres undefined),0.9
27,CCN(CC(=O)NCCc1ccccc1)S(=O)(=O)c1ccc(C)cc1,1.1
28,Cc1nc(N2CCCCC2)sc1C=O,1
29,C=CCn1c(SCC(=O)CC(=O)OCC)nc2cc(C(=O)N3CCC(C(N)=O)CC3)ccc2c1=O,1
